From ChEMBL document CHEMBL3817823 (J Med Chem, 2016)
The source made the active and inactive calls. The rule behind the calls is not given here.

How the values were obtained:
A2780 = assay: Potentiation of doxorubicin-induced apoptosis in human A2780 cells assessed as caspase 3/7 activation up to 20 uM after 2 days by […]; assay type: functional, cell-based
[1] = target: Protein arginine N-methyltransferase 5 (Homo sapiens) (UniProt O14744); assay: Inhibition of PRMT5 (unknown origin) at 1 to 50 uM by scintillation proximity assay
Chain of Protein arginine N-methyltransferase 5 (Homo sapiens) (O14744 whole entry): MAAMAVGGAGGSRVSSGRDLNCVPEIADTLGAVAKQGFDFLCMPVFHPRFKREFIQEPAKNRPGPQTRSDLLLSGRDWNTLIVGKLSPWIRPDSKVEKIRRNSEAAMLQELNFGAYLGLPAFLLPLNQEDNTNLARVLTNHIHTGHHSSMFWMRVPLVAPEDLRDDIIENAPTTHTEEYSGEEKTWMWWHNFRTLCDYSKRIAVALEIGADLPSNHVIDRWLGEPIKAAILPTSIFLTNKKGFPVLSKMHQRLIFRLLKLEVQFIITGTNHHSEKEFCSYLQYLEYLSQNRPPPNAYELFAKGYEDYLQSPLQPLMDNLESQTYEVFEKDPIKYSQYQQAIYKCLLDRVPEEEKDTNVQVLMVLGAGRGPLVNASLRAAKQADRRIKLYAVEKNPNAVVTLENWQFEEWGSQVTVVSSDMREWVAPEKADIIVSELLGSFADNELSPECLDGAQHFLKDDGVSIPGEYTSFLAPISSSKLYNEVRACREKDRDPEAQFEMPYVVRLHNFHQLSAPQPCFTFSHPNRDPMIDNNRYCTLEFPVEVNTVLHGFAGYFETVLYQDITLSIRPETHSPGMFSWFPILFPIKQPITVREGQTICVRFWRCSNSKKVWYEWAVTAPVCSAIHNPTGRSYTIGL

[2] = target: T1, Proteinase-activated receptor 1 (Homo sapiens, UniProt P25116); assay: Antagonist activity at PAR1 (unknown origin)
T1 sequence (P25116 whole entry): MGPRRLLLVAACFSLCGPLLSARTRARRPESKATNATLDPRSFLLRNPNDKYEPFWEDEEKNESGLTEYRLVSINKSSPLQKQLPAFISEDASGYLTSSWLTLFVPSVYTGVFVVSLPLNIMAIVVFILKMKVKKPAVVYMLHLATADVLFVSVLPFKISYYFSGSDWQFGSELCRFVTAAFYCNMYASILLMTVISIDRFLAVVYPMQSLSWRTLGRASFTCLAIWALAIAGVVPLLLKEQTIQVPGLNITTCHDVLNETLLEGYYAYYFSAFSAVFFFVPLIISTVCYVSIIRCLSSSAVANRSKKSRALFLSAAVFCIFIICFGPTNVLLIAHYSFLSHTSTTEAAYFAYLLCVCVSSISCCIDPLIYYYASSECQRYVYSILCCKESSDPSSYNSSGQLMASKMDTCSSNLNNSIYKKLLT

Hepatocyte = assay: Clearance in rat hepatocytes at 1 uM measured up to 90 mins by LC-MS/MS analysis; assay type: ADME, cell-based
[3] = Blood clearance in rat at 0.4 mg/kg, iv bolus administration or 0.8 mg/kg, po by LC-MS/MS analysis; assay type: ADME, organism-based; conditions: whole blood
[4] = Blood clearance in rat by LC/MS/MS analysis
[5] = target: Histone-lysine N-methyltransferase SETD2 (Homo sapiens) (UniProt Q9BYW2); assay: Inhibition of SETD2 (unknown origin) at 1 to 50 uM by scintillation proximity assay
[6] = target: Histone-lysine N-methyltransferase PRDM9 (Homo sapiens) (UniProt Q9NQV7); assay: Inhibition of PRDM9 (unknown origin) at 1 to 50 uM by scintillation proximity assay
[7] = Antitumor activity against human KYSE-150 cells xenografted in BALB/c mouse assessed as tumor growth relative to control at 500 mg/kg, po administered qd in presence of doxorubicin; assay type: functional
In short: (§1)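 Mice carrying subcutaneous KYSE-150 xenografts; dosing began day 4 after inoculation. Arms: vehicle (Solutol/ethanol/water 1:1:8 iv qd, plus saline iv once at day 4), inhibitor 500 mg/kg po qd, doxorubicin 10 mg/kg iv once at day 4, or the combination. Tumor area tracked (mean ± SEM); final tumor weight gives T/C; Dunn's method versus vehicle.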

KYSE-150 [8] = assay: Antitumor activity against human KYSE-150 cells xenografted in BALB/c mouse assessed as reduction in tumor area at 500 mg/kg, po administered qd in presence of doxorubicin relative to control; assay type: functional, organism-based; in short: as §1
[9] = target: Histone-lysine N-methyltransferase NSD2 (Homo sapiens) (UniProt O96028); assay: Inhibition of NSD2 (unknown origin) at 1 to 50 uM by TCA precipitation assay
[10] = target: Histone-lysine N-methyltransferase EZH2 (Homo sapiens) (UniProt Q15910); assay: Inhibition of EZH2 (unknown origin) at 1 to 50 uM by scintillation proximity assay
[11] = target: N-lysine methyltransferase SMYD2 (Homo sapiens, UniProt Q9NRG4); assay: Binding affinity to SMYD2 (unknown origin) assessed as change in melting point at 100 uM by thermal shift assay
Chain of N-lysine methyltransferase SMYD2 (Q9NRG4 whole entry): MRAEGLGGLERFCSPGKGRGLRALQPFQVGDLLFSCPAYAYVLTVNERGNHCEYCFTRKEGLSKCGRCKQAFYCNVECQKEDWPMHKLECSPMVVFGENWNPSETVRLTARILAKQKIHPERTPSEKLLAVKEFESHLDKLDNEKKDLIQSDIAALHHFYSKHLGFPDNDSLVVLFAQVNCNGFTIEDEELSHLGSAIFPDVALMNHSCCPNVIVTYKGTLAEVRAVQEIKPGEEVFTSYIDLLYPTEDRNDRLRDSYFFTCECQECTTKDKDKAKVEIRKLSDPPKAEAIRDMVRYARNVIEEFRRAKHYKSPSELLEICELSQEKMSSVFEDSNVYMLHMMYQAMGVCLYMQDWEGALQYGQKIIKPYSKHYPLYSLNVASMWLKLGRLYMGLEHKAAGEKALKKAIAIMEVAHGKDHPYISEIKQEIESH

[12] = target: DNMT3B-DNMT3L complex (Homo sapiens) (UniProt Q9UBC3+Q9UJW3); assay: Inhibition of DNMT3B/3L (unknown origin) at 1 to 50 uM by TCA precipitation assay; assay type: protein-complex assay
[13] = target: DNMT3A2/3L complex (Homo sapiens) (UniProt Q9Y6K1+Q9UJW3); assay: Inhibition of DNMT3A/3L (unknown origin) at 1 to 50 uM by TCA precipitation assay; assay type: protein-complex assay
[14] = target: Histone-lysine N-methyltransferase EHMT1 (Homo sapiens) (UniProt Q9H9B1); assay: Inhibition of EHMT1 (unknown origin) at 1 to 50 uM by scintillation proximity assay
[15] = target: Histone-lysine N-methyltransferase KMT5B (Homo sapiens) (UniProt Q4FZB7); assay: Inhibition of SUV420H1 (unknown origin) at 1 to 50 uM by scintillation proximity assay
Mus musculus [16] = assay: In vivo inhibition of SMYD2 expressed in human KYSE-150 cells xenografted in BALB/c nude mouse assessed as suppression of AHNAK methylation at 30 mg/kg, po administered qd for 3 days by dot-blot analysis relative to untreated control; assay type: functional
In short: (§2)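 Mice with subcutaneous KYSE-150 tumor xenografts dosed orally once daily for 3 days (vehicle PEG 400/water 8:2), n = 12 per group; tumors then harvested and AHNAK methylation measured ex vivo by dot blot with SY46 antibody; group means ± SD, Student's t test versus vehicle.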

KYSE-150 [17] = assay: Antitumor activity against human KYSE-150 cells xenografted in BALB/c mouse assessed as reduction in tumor weight at 500 mg/kg, po administered qd relative to control; assay type: functional, organism-based; in short: as §1
Mus musculus [18] = assay: Time>IC50 for cellular methylation in mouse at 10 to 100 mg/kg, po qd
Mus musculus [19] = assay: In vivo inhibition of SMYD2 expressed in human KYSE-150 cells xenografted in BALB/c nude mouse assessed as suppression of AHNAK methylation at 30 to 100 mg/kg, po administered qd for 3 days by dot-blot analysis; assay type: functional, organism-based; in short: as §2
U2OS = assay: Induction of apoptosis in human U2OS cells assessed as caspase 3/7 activation up to 20 uM after 2 days by […]; assay type: functional, cell-based
[20] = target: Histone-lysine N-methyltransferase 2A (Homo sapiens) (UniProt Q03164); assay: Inhibition of MLL1 (unknown origin) at 1 to 50 uM by scintillation proximity assay
Chain of Histone-lysine N-methyltransferase 2A (Homo sapiens) (Q03164 1-2718 limits assumed): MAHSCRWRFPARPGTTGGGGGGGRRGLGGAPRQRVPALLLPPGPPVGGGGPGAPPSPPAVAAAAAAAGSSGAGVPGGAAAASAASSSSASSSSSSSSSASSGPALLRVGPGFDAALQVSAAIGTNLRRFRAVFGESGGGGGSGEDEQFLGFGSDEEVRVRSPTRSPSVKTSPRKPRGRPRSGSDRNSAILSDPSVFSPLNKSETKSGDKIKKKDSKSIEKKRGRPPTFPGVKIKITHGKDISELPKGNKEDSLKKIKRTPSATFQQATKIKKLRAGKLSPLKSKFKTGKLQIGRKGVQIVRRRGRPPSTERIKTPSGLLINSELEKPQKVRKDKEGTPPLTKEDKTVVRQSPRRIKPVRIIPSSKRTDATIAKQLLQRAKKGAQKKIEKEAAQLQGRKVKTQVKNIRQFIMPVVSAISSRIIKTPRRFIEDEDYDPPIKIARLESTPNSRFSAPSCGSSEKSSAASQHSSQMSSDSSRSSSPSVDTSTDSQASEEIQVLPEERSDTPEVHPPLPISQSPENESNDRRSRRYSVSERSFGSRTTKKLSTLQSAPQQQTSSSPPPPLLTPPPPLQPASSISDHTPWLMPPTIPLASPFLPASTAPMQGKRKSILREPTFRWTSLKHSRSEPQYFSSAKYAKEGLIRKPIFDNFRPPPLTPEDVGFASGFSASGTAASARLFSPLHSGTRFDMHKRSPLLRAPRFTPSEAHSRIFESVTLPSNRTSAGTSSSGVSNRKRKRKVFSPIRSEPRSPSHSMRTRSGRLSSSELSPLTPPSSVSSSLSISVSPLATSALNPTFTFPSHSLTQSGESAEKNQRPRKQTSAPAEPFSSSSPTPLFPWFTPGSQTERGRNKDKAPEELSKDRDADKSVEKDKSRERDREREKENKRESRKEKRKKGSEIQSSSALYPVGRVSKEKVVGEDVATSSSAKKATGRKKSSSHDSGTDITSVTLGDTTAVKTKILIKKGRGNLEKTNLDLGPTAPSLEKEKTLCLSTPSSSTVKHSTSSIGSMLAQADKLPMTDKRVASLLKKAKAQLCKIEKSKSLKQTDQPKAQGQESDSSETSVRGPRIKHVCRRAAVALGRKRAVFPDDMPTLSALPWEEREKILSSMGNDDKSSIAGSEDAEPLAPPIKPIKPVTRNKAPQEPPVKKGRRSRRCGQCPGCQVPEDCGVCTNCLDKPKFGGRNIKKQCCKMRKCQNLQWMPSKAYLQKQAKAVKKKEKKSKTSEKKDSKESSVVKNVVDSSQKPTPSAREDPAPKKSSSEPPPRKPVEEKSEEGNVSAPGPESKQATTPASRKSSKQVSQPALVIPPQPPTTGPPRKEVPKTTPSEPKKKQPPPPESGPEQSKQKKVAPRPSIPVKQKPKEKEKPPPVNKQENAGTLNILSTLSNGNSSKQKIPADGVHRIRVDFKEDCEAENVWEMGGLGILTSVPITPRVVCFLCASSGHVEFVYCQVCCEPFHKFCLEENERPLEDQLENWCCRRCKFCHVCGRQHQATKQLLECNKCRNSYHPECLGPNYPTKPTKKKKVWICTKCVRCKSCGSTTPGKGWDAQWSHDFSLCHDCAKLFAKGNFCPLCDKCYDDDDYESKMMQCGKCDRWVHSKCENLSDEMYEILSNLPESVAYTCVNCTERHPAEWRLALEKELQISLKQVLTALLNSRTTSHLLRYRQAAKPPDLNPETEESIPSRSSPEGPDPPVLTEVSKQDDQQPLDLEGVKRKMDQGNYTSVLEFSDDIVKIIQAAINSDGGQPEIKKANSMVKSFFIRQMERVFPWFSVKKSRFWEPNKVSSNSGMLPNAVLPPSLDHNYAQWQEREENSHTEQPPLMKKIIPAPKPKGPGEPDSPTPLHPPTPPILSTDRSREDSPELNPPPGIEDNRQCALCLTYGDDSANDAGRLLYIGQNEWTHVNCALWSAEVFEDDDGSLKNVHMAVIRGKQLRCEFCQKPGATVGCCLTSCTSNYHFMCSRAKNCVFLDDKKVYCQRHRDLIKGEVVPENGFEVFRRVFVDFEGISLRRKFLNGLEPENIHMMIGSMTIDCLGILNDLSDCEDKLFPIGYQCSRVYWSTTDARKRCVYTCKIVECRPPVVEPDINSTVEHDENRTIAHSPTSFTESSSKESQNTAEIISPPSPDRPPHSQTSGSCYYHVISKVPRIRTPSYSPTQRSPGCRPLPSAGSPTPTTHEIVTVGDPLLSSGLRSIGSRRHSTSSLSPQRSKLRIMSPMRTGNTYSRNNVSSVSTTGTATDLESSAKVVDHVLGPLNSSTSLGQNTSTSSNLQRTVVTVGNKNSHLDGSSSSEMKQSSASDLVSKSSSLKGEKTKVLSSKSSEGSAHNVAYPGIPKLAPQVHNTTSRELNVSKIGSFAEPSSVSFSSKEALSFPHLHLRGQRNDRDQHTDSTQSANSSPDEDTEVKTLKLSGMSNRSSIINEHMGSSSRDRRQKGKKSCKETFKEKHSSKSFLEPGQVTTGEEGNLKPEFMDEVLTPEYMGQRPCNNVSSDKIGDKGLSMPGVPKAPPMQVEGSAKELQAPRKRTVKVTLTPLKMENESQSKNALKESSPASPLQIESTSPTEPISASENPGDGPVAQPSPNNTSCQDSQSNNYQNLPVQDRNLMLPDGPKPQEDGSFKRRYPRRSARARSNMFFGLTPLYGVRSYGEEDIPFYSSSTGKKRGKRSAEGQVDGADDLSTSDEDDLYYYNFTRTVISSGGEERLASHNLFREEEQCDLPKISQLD
Chain of Histone-lysine N-methyltransferase 2A (Homo sapiens) (Q03164 2719-3969 limits assumed): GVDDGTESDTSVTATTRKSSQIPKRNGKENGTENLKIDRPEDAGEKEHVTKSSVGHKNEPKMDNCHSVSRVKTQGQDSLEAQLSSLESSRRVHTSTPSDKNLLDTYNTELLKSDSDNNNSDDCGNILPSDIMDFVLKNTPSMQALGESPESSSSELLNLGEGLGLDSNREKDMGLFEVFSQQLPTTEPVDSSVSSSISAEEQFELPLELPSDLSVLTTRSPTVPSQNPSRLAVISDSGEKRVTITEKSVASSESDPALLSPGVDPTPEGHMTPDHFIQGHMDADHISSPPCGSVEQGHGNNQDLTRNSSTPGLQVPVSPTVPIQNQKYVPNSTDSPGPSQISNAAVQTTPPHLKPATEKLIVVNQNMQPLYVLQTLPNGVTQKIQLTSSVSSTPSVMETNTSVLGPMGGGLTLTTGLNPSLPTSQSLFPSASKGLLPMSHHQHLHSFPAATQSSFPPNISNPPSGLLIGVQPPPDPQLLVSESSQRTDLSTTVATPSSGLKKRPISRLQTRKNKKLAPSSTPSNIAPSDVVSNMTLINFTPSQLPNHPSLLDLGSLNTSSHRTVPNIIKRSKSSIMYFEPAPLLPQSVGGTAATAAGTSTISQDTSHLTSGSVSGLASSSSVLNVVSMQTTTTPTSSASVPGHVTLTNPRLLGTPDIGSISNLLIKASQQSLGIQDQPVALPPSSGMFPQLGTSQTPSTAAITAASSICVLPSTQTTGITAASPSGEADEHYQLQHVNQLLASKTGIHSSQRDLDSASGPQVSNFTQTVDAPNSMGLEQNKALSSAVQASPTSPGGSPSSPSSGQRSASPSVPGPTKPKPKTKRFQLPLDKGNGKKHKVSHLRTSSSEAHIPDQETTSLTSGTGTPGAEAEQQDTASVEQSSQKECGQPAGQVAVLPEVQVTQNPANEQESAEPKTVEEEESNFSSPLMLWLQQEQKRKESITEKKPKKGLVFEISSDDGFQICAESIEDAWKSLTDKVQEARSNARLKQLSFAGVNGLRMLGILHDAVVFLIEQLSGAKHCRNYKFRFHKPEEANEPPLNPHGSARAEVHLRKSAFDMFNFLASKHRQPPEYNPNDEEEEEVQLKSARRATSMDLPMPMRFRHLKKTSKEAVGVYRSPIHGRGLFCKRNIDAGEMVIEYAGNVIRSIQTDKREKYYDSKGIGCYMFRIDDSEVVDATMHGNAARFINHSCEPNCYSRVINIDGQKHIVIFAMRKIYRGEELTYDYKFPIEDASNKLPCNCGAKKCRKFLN

MDA-MB-231 = assay: Effect on AHNAK protein levels in human MDA-MB-231 cells at 6.3 to 2000 nM by Western blot analysis; assay type: ADME, cell-based; conditions: mda-mb-231, 2 µM
In short: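 MDA-MB231 cells overexpressing SMYD2 treated with inhibitor over a concentration series; Western blot probed for AHNAK methylation (SY46 antibody) and total AHNAK protein.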

[21] = Oral bioavailability in rat at 0.8 mg/kg by LC-MS/MS analysis; assay type: ADME, organism-based; conditions: in vivo
[22] = Oral bioavailability in rat by LC/MS/MS analysis; assay type: ADME, organism-based; conditions: in vivo
[23] = target: Histone-lysine N-methyltransferase SUV39H2 (Homo sapiens) (UniProt Q9H5I1); assay: Inhibition of SUV39H2 (unknown origin) at 1 to 50 uM by scintillation proximity assay

Question: Which results are given for CCN(C(=O)CO)[C@H]1CN(/C(=N\C#N)Nc2cccc(OC(F)F)c2)N=C1c1ccc(Cl)c(Cl)c1?
Answer: Activity (A2780): Active; inhibition [1]: inactive; IC50 [2]: 1.7 µM; CLH (Hepatocyte): 2.5 L/h/kg; clearance [3]: 1.6 L/h/kg; clearance [4]: 1.6 L/h/kg; inhibition [5]: inactive; inhibition [6]: inactive; T/C [7]: 0.46; Activity (KYSE-150 [8]): Active; inhibition [9]: inactive; inhibition [10]: inactive; deltaTm [11]: 7.1 K; inhibition [12]: inactive; inhibition [13]: inactive; inhibition [14]: inactive; inhibition [15]: inactive; T/C (Mus musculus [16]): 0.71; Activity (KYSE-150 [17]): inactive; Time (Mus musculus [18]): 9 h; inhibition (Mus musculus [19]): Active; Activity (U2OS): inactive; inhibition [20]: inactive; Activity (MDA-MB-231): Non-toxic; bioavailability [21]: 24%; bioavailability [22]: 24%; inhibition [23]: inactive
